Assay results of several laboratories.
Lines come from different studies, so protocols differ. In brackets after ≈: the same amount, converted by molar mass.
Organism: Pichia kudriavzevii

Compound | observed | technique | strain | time | endpoint | result
OC(CN1CCOCC1)(Cn1cncn1)c1ccc(F)cc1F (stereo not shown) | microbial growth | broth dilution | ATCC6258 | 48 h | MIC | > 31.3 µg/mL
C[C@@H]1[C@H](O)[C@@H](C)/C=C/C=C/C=C/C=C/C=C/C=C/C=C/[C@H](O[C@@H]2O[C@H](C)[C@@H](O)[C@H](N)[C@@H]2O)C[C@@H]2O[C@](O)(C[C@@H](O)C[C@@H](O)[C@H](O)CC[C@@H](O)C[C@@H](O)CC(=O)O[C@H]1C)C[C@H](O)[C@H]2C(=O)O | microbial growth |  | ATCC6258 |  | IC50 | 560 nM
CCCCCOc1c(OC)cc(NC(C)CCCNC(=O)C(N)CC(C)C)c2nc(C(C)(C)C)ccc12 (stereo not shown) | microbial killing |  | ATCC6258 |  | MFC | 10 µg/mL (≈ 19.4 µM)
CCCCCCCCCCN1CCN(CC(O)(Cn2cncn2)c2ccc(F)cc2F)CC1 (stereo not shown) | microbial growth | broth dilution | ATCC6258 | 48 h | MIC | 1.95 µg/mL (≈ 4.21 µM)
CCCCOc1c(OC)cc(NC(C)CCCN)c2nc(C(C)(C)C)cc(C)c12 (stereo not shown) | microbial killing |  | ATCC6258 |  | MFC | 10 µg/mL (≈ 24.9 µM)
CCCCCCCCCCCCCN1CCNCC1 | microbial growth | broth dilution | ATCC6258 | 48 h | MIC | 0.975 µg/mL (≈ 3.63 µM)
CCCCCCOc1c(OC)cc(NC(C)CCCNC(=O)C(N)Cc2cnc[nH]2)c2nc(C(C)(C)C)ccc12 (stereo not shown) | microbial killing |  | ATCC6258 |  | MFC | > 20 µg/mL
C[C@@H]1[C@H](O)[C@@H](C)/C=C/C=C/C=C/C=C/C=C/C=C/C=C/[C@H](O[C@@H]2O[C@H](C)[C@@H](O)[C@H](N)[C@@H]2O)C[C@@H]2O[C@](O)(C[C@@H](O)C[C@@H](O)[C@H](O)CC[C@@H](O)C[C@@H](O)CC(=O)O[C@H]1C)C[C@H](O)[C@H]2C(=O)O | microbial growth |  | ATCC6258 |  | MIC | 1.25 µg/mL (≈ 1.35 µM)
CN1CCN(CC(O)(Cn2cncn2)c2ccc(F)cc2F)CC1 (stereo not shown) | microbial growth | broth dilution | ATCC6258 | 48 h | MIC | 15.6 µg/mL (≈ 46.2 µM)
C[C@@H]1[C@H](O)[C@@H](C)/C=C/C=C/C=C/C=C/C=C/C=C/C=C/[C@H](O[C@@H]2O[C@H](C)[C@@H](O)[C@H](N)[C@@H]2O)C[C@@H]2O[C@](O)(C[C@@H](O)C[C@@H](O)[C@H](O)CC[C@@H](O)C[C@@H](O)CC(=O)O[C@H]1C)C[C@H](O)[C@H]2C(=O)O | microbial growth |  |  |  | MIC90 | 0.125 µg/mL (≈ 0.135 µM)
C[C@@H]1[C@H](O)[C@@H](C)/C=C/C=C/C=C/C=C/C=C/C=C/C=C/[C@H](O[C@@H]2O[C@H](C)[C@@H](O)[C@H](N)[C@@H]2O)C[C@@H]2O[C@](O)(C[C@@H](O)C[C@@H](O)[C@H](O)CC[C@@H](O)C[C@@H](O)CC(=O)O[C@H]1C)C[C@H](O)[C@H]2C(=O)O | microbial killing |  | ATCC6258 |  | MFC | 1.25 µg/mL (≈ 1.35 µM)
CCCCCCCCCCCCN1CCNCC1 | microbial growth | broth dilution | ATCC6258 | 48 h | MIC | 1.95 µg/mL (≈ 7.66 µM)
C[C@@H](c1ncncc1F)[C@](O)(Cn1cncn1)c1ccc(F)cc1F | microbial growth |  |  |  | MIC90 | 0.25 µg/mL (≈ 0.716 µM)
C[C@@H]1[C@H](O)[C@@H](C)/C=C/C=C/C=C/C=C/C=C/C=C/C=C/[C@H](O[C@@H]2O[C@H](C)[C@@H](O)[C@H](N)[C@@H]2O)C[C@@H]2O[C@](O)(C[C@@H](O)C[C@@H](O)[C@H](O)CC[C@@H](O)C[C@@H](O)CC(=O)O[C@H]1C)C[C@H](O)[C@H]2C(=O)O | microbial growth | broth dilution | ATCC6258 |  | IC50 | 0.65 µg/mL
CC(C)C1=CC2=CC(=O)[C@H]3C(C)(C)CCC[C@]3(C)C2=C(O)C1=O | microbial growth |  | ATCC6258 |  | IC50 | 12 µg/mL
C=CCCCCCCCCCCCC(O)CC(O)CO (stereo not shown) | microbial growth | broth dilution | ATCC6258 |  | IC50 | > 200 µg/mL
CCCCCCCOc1c(OC)cc(NC(C)CCCN)c2nc(C(C)(C)C)cc(C)c12 (stereo not shown) | microbial growth |  | ATCC6258 |  | IC50 | 2.89 µg/mL
CCCCCN1CCNCC1 | microbial growth | broth dilution | ATCC6258 | 48 h | MIC | > 31.3 µg/mL
CCCCCCOc1c(OC)cc(NC(C)CCCN)c2nc(C(C)(C)C)cc(C)c12 (stereo not shown) | microbial growth |  | ATCC6258 |  | IC50 | 3.73 µg/mL
CC(=O)N1CCN(c2ccc(OCC3COC(Cn4ccnc4)(c4ccc(Cl)cc4Cl)O3)cc2)CC1 (stereo not shown) | microbial growth |  |  |  | MIC90 | 1 µg/mL (≈ 1.88 µM)
CCCCCCCCN1CCNCC1 | microbial growth | broth dilution | ATCC6258 | 48 h | MIC | > 31.3 µg/mL
CCCCCOc1c(OC)cc(NC(C)CCCNC(=O)C(N)Cc2ccccc2)c2nc(C(C)(C)C)ccc12 (stereo not shown) | microbial growth |  | ATCC6258 |  | IC50 | 7.37 µg/mL
